This is a sample that favours compounds with a hit; in the whole collection about 1.7% have one here.
Casp6 inh: human caspase-6 inhibitors, primary screen, biochemical, VEID-R110 fluorescence, single point, set 2; P55212; purified caspase-6, Z-VEID-R110 cleavage fluorescence; inhibition, % at 12.5 µM; hit rate 0.53% among 350,000; AID 686996, 2013;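 active = mean inhibition across replicates at least about 35%, with every replicate also reaching that limit, limit read from the data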;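 note: 0% = median of neutral control wells and 100% = no fluorescence left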
DNMT1 block: human DNMT1 methyltransferase inhibitors, primary screen, biochemical, molecular beacon, fluorescence, HinP1I cleavage, uHTS; hit rate 0.83% among 360,000; DNA (cytosine-5)-methyltransferase 1 (Homo sapiens), P26358; inhibition (reported as % activation of signal), % at 10 µM; in the data active = inhibition above about 50%
Scp1 inh: Scp-1 phosphatase inhibitors, primary screen, biochemical, colorimetric, uHTS; Carboxy-terminal domain RNA polymerase II polypeptide A small phosphatase 1 (Homo …; Recombinant Scp1, phosphopeptide, malachite green phosphate absorbance; inhibition, % at 20 µM; hit rate 0.88% among 340,000;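 active = inhibition above about 50% at 20 µM, limit read from the data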;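 note: plate controls were DMSO wells with enzyme for no effect and wells lacking enzyme for full effect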
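Test system – truncated SCP-1 phosphatase (76-261aa) · Reagent – Phosphorylated 17-residue peptide substrate · Incubation – 45 min room-temperature reaction, 5 min colour, 30 min stabiliser · Detection – colorimetric phosphate reagent with accelerator and stabiliser, absorbance at 630 nm · Measure – % inhibition at 20 µM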
SUMO1-SIM PPI: modulators of SUMO1 protein-protein interactions, primary screen, biochemical, uHTS. inhibition, % at 20 µM. AID 602429, 2012. Small ubiquitin-related modifier 1 (Homo sapiens), P63165. SUMO1 binding to a labelled peptide, TR-FRET, 1 h. hit rate 0.33% among 360,000; in the data active = inhibition above about 37%
STEP inh: STEP phosphatase inhibitors, primary screen, biochemical, fluorescence intensity, uHTS | recombinant STEP, OMFP fluorogenic substrate | inhibition, % at 20 µM | hit rate 0.25% among 360,000;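 active = inhibition at 20 µM, scaled per plate between control wells, above about 37%, limit read from the data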;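 note: 0% = DMSO with enzyme and substrate and 100% = substrate only without enzyme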
Target sequence (P54829 whole entry, looked up): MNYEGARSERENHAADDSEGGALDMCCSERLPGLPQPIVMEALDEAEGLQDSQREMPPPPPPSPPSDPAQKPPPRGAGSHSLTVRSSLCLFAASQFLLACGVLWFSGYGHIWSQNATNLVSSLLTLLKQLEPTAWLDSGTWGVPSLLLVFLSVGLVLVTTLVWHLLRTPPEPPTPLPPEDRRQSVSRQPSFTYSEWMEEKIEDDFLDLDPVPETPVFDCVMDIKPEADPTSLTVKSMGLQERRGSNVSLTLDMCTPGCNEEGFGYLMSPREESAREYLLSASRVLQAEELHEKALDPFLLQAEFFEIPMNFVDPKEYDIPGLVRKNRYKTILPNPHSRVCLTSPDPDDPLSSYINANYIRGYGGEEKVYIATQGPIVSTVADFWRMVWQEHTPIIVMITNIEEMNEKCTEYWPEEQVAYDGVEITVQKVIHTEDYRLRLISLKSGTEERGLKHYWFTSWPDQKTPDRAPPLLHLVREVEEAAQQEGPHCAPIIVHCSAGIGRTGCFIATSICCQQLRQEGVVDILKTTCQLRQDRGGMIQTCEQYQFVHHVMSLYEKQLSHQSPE
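Material: STEP (striatal-enriched tyrosine phosphatase) enzyme, cell-free | Medium: 50 mM Bis-Tris pH 6.0 with 2.5 mM DTT and 0.005% Tween 20 | Read-out: Percent inhibition scaled to no-enzyme and uninhibited-enzyme controls, plate-pattern corrected | Signal: Fluorescence read at 480 nm ex / 540 nm em | Times: 20 min reaction, room temperature, in the dark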
LMPTP block: LMPTP phosphatase inhibitors, primary screen, biochemical, fluorescence intensity, uHTS; recombinant LMPTP-A, OMFP fluorogenic substrate; hit rate 0.22% among 360,000; inhibition, % at 20 µM; Low molecular weight phosphotyrosine protein phosphatase (Homo sapiens), P24666;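 active = compounds that cut the enzyme signal by at least half of the control window in the single-dose screen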;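 note: plate controls were DMSO wells with enzyme plus substrate for no effect and substrate without enzyme for full effect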
Target sequence (P24666 whole entry, looked up): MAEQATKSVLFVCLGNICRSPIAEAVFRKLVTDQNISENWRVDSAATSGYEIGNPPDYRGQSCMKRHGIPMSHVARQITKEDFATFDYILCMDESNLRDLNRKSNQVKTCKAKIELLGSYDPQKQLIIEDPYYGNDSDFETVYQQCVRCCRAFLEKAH
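material = LMPTP-A | quantity = 0.625 nM enzyme | reagent = OMFP substrate, 400 µM final | buffer or medium = Bis-Tris pH 6.0, DTT, detergent | detection = endpoint fluorescence intensity from OMFP dephosphorylation | dosing = single 20 µM dose | read-out basis = % inhibition relative to no-enzyme and uninhibited control wells | control set = no-enzyme and uninhibited controls | timing = 50 min at room temperature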
Beacon interf DR: spectral interference with molecular beacon fluorescence, dose response, artefact control for DNMT1 inhibitor project, biochemical, fluorescent molecular beacon; shares compounds with DNMT1 block; IC50, µM; spectral interference counter-screen; 200 tested, under 10 active; call rule not given here
DNMT1 confirm: DNMT1 methyltransferase inhibitor retest, confirmation, biochemical, molecular beacon, fluorescence, single concentration; inhibition, % at 10 µM; shares compounds with DNMT1 block; hit rate 8% among 2,300; DNMT1 molecular beacon HinP1I cleavage;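 active = average inhibition of at least 30% in the single-concentration confirmation test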
Beacon interf: counter-screen for DNMT1 inhibitors: spectral interference; shares compounds with DNMT1 block; DNMT1 molecular beacon spectral interference counterscreen, fluorescence 485/520; activation (fluorescence interference), % at 10 µM; hit rate 1% among 2,300; AID 602387;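 active = activation of at least 30% at 10 µM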;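 note: DNMT1 catalytic domain with a HinP1I cleavage step and a FAM/dabcyl DNA beacon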
Starred values were filed as active, the others as inactive; . = not tested or not shown; ! = not confirmed by another sample.

SMILES | Casp6 inh | DNMT1 block | Scp1 inh | SUMO1-SIM PPI | STEP inh | LMPTP block | DNMT1 confirm | Beacon interf | others
COc1cc2nc(CN3CCN(S(=O)(=O)c4cc(C)ccc4C)CC3)[nH]c(=O)c2cc1OC | -2.0 | 91.7* | -6.8 | 1.8 | -3.3 | 0.3 | 2.9 | 1.4
Cc1ccc(C2C(/C=C3/SC(=S)NC3=O)=C(c3cccs3)Oc3ccccc32)cc1 (stereo not given) | 1.5 | 83.1* | 0.4 | 1.2 | 0.4 | 7.3 | 71.6* | -13.4 | Beacon interf DR=>99
O=C(COC(=O)c1ccc(-c2nnc(-c3ccccc3)o2)cc1)c1ccccc1 | -0.3 | 53.8* | -5.2 | 3.4 | -0.3 | 19.0 | 0.6 | 0.7
Cc1nc2nc3c(c(=O)n2[nH]1)CCC3 | . | 3.4 | -2.0 | 2.2 | 3.0 | -1.2 | . | .
COc1ccc(Br)cc1/C=N/n1nnnc1N | -2.2 | 53.2* | -6.5 | -22.3 | 0.6 | -0.8 | -0.1 | 19.6
Cc1ccc(S(=O)(=O)CCC(=O)N2CCc3ccccc32)cc1 | . | -1.3 | -1.9 | 2.0 | -1.8 | 1.2 | . | .
CC1CCCC(NC(=O)COC(=O)c2ccc([N+](=O)[O-])o2)C1C (stereo not given) | -0.1 | -4.1 | -6.7 | -22.4 | -1.8 | 1.4 | . | .
O=c1ccc(S(=O)(=O)N2CCCC2)cn1Cc1ccc(Cl)cc1Cl | -0.6 | 1.4 | -7.2 | 1.9 | -0.4 | -0.5 | . | .
COc1ccccc1NS(=O)(=O)c1cc(NC(=O)Cn2cnc3c2c(=O)n(C)c(=O)n3C)ccc1C | -1.6 | -12.0 | 19.5 | 1.6 | -3.3 | -0.7 | . | .
Clc1ccc2nncn2n1 | 1.7 | -0.5 | -3.9 | 0.7 | -2.4 | 0.4 | . | .
O=C1C(Cl)=C(N2CCCC2)C(=O)N1c1ccc(F)cc1 | -1.3 | 71.8* | 1.4 | -36.9 | 11.7 | 0.6 | 3.0 | 3.4
Cc1c(CCC(=O)O)c(=O)oc2cc3occ(-c4ccc(Cl)cc4)c3cc12 | 8.0 | 3.4 | -12.1 | 23.8 | 5.4 | 11.9 | . | .
O=C(COC(=O)c1cc(=O)c2ccccc2o1)NCc1ccc(Cl)cc1 | -3.7 | 57.4* | . | 2.7 | -1.9 | -2.3 | 0.7 | 0.8
CCCCn1c(-c2ccc(C(C)(C)C)cc2)nc2cc3[nH]c(=O)c(C(C)C)nc3cc21 | -3.6 | -22.0 | 5.2 | -0.2 | 3.4 | 2.9 | . | .
COc1cc(C(=O)N/N=C/c2ccc(OC(=O)c3ccccc3)c(OC)c2)ccc1O | -0.2 | -6.4 | 4.8 | -1.7 | 2.6 | 1.7 | . | .
CN(C(=O)COC(=O)COc1ccc2c(c1)CCC2)c1c(N)n(Cc2ccccc2)c(=O)[nH]c1=O | 0.8 | 4.8 | -0.8 | 1.7 | 1.7 | 0.1 | . | .
O=C(O)c1ccc(-c2ccc(/C=C3\NC(=O)N(Cc4ccc(Cl)cc4)C3=O)o2)cc1Cl | 64.6* | 88.5* | 81.2* | 24.8 | 49.1* | 9.5 | 60.3* | -0.9 | Beacon interf DR=>99
O=C(Nc1ccc(S(=O)(=O)NCc2ccco2)cc1)c1cccc(F)c1 | 0.4 | 83.5* | 33.5 | 4.9 | 8.2 | 1.4 | 8.1 | 6.8
CCN(CC)c1ccc2cc(-c3nnc(-c4ccncc4)o3)c(=O)oc2c1 | . | 136.3* | -4.3 | -5.9 | -189.6 | 6.1 | 88.0* | 60.9*
CCCCN(CC)CCNc1c(NC2CCN(C(=O)OCC)CC2)c(=O)c1=O | -20.6 | 66.1* | -9.8 | 7.4 | -0.8 | -1.9 | 0.8 | 4.9
O=S(=O)(NC1CCCCC1Nc1ccc(Cl)cc1)c1ccccc1 (stereo not given) | 1.9 | 73.2* | -7.3 | 0.3 | 0.7 | 0.9 | 1.1 | 4.0
O=C(N/N=C/c1ccc2nccnc2c1)c1ccc(Br)cc1 | 1.0 | 1.2 | 36.1 | -22.2 | -1.3 | -0.2 | . | .
CC1CCN(S(=O)(=O)c2ccc(NC(=O)Cn3nnc(-c4ccccc4)n3)cc2)CC1 | . | 56.2* | -3.5 | 2.0 | 2.9 | 0.4 | 5.2 | 9.4
CCC1CCC(C(=O)NNC(=O)c2cc(-c3ccco3)[nH]n2)CC1 (stereo not given) | 3.3 | 51.4* | 10.6 | 2.0 | 2.8 | 0.2 | 1.6 | 5.7
CCOC(=O)c1[nH]c2c(c1C)C(=O)CC(c1ccco1)C2 (stereo not given) | 33.2 | 51.2* | 63.8* | 13.2 | 0.1 | 37.3 | 6.7 | 5.8
SMILES | Casp6 inh | DNMT1 block | Scp1 inh | SUMO1-SIM PPI | STEP inh | LMPTP block | DNMT1 confirm | Beacon interf | others
C/C=C/c1cnc2c(c1)C(=O)N([C@H](C)CO)C[C@@H](C)[C@@H](CN(C)C(=O)c1cccnc1)O2 | 2.6 | . | . | . | . | . | . | .
C/C(CC1CC(COCC(C)C)OC1=O)=N\Nc1nc(-c2ccccc2)cs1 (stereo not given) | . | -17.6 | -3.8 | 2.2 | -0.4 | 1.1 | . | .
O=C(c1ccc2nc(-c3ccco3)c(-c3ccco3)nc2c1)N1CCN(c2ccccc2)CC1 | . | 4.4 | 12.1 | 0.8 | 4.0 | 8.8 | . | .
O=[N+]([O-])c1ccc2c([N+](=O)[O-])ccc3c2c1CC3 | 0.2 | 72.9* | . | -17.9 | 4.3 | 31.2 | 25.1 | 2.7
O=C(Nc1ccc(F)cc1)c1sc2cc(C(F)(F)F)cnc2c1-c1cccs1 | . | -0.6 | -2.0 | 10.1 | 5.7 | 3.5 | . | .
COc1cc(OC)cc(-c2c(-c3cccs3)c3cc(-c4ccc(C(N)=O)cc4)ccc3n2C)c1 | . | 54.5* | 0.6 | -17.1 | -1.2 | -0.5 | 0.5 | 2.0
Cc1ccsc1C(=O)C1CCCN(Cc2cccn2-c2ccc(Cl)cn2)C1 (stereo not given) | -0.1 | 112.7* | 26.3 | -1.3 | 3.2 | 1.0 | 0.5 | -2.0
C=CCSc1nnc(NC(=O)c2ccc3c(c2)OCCO3)s1 | 2.8 | -0.1 | . | 4.3 | -3.8 | 1.1 | . | .
O=C(O)c1cc(O)c2c(c1)C(=O)c1cc(O)cc(O)c1C2=O | 33.2 | 81.2* | 63.6* | 19.7 | 9.3 | 3.6 | 15.8 | -1.6
O=C(CN1C(=O)/C(=C/c2ccco2)SC1=S)NC1CCS(=O)(=O)C1 (stereo not given) | 49.1* | 75.9* | 58.4* | 30.9 | 45.1* | 6.8 | 2.9 | -1.0
COCC(=O)Nc1cc(OC)cc(OC)c1 | . | 1.0 | 0.8 | 3.7 | -1.2 | 0.9 | . | .
CCOc1ccc(Br)cc1C(=O)Nc1ccc(C(=O)NCC(C)C)cc1 | . | 62.6* | 2.9 | -3.9 | -5.8 | -2.5 | 4.0 | 3.6
